Measurements from different studies.
Compare with care: the assays were run in different laboratories.
Organism: Pseudomonas aeruginosa
Effect on: microbial growth

| SMILES | technique | strain | notes | MIC |
| --- | --- | --- | --- | --- |
| [H]/N=C(/N)N[C@H]1[C@H](O)[C@@H](O)[C@H](O[C@@H]2O[C@@H](C)[C@](O)(C=O)[C@H]2O[C@@H]2O[C@@H](CO)[C@H](O)[C@@H](O)[C@@H]2NC)[C@@H](N/C(N)=N\[H])[C@@H]1O | broth dilution | ATCC27 ATCC27853 | – | 20 µg/mL |
| Cc1ccc2[nH]nc(-c3nnc(Nc4ccc(C)c(C)c4)s3)c2c1 | – | ATCC27853 | – | 108 µg/mL |
| CNC(C)C1CCC(N)C(OC2C(N)CC(N)C(OC3OCC(C)(O)C(NC)C3O)C2O)O1 (stereo not shown) | broth dilution | – | – | 2 µg/mL |
| C[C@@H](O)[C@H]1C(=O)N2C(C(=O)O)=C(S[C@@H]3CN[C@H](C(=O)N(C)C)C3)[C@H](C)[C@H]12 | – | ATCC27853 | drug-resistant strain | 0.25 µg/mL |
| COc1ccc2ccc(O)c(/C=N/[C@H]3CCCC[C@H]3/N=C/c3c(O)cccc3F)c2c1 | broth dilution | – | – | > 40 µM |
| Cc1ccc2[nH]nc(-c3nnc(Nc4ccc(Br)cc4)s3)c2c1 | – | ATCC27853 | – | 243 µg/mL |
| CO/N=C(\C(=O)N[C@@H]1C(=O)N2C(C(=O)O)=CCS[C@H]12)c1csc(N)n1 | broth dilution | ATCC27853 | – | 16 µg/mL |
| CCCCCCC#Cc1cncc(-c2nnc(SCc3ccc(Cl)cc3)n2CCCN)c1 | broth dilution | DSM1128 | – | > 64 µg/mL |
| COc1ccc2ccc(O)c(/C=N/[C@H]3CCCC[C@H]3/N=C/c3ccc(OCCN4CCCCC4)cc3O)c2c1 | broth dilution | – | clinical isolate | > 40 µM |
| CC[C@H]1OC(=O)[C@H](C)[C@@H](O[C@H]2C[C@@](C)(OC)[C@@H](O)[C@H](C)O2)[C@H](C)[C@@H](O[C@@H]2O[C@H](C)C[C@H](N(C)C)[C@H]2O)[C@](C)(O)C[C@@H](C)CN(C)[C@H](C)[C@@H](O)[C@]1(C)O | broth dilution | ATCC27853 | – | 32 µg/mL |
| Cc1ccc2[nH]nc(-c3nnc(Nc4ccc([N+](=O)[O-])cc4)s3)c2c1 | – | ATCC27853 | – | 105 µg/mL |
| C[C@H]1[C@H](NC(=O)/C(=N\OC(C)(C)C(=O)O)c2csc(N)n2)C(=O)N1S(=O)(=O)O | broth dilution | ATCC27853 | – | 2 µg/mL |
| CCCCCCCCCCCC[N+](C)(C)Cc1ccccc1 | – | PAO1 | – | 250 µM |
| Cc1cc(O)cc(Nc2nnc(-c3n[nH]c4ccc(C)cc34)s2)c1 | – | ATCC27853 | – | 147 µg/mL |
| CCCCCCC#Cc1cncc(-c2nnc(SCc3cc([N+](=O)[O-])cc([N+](=O)[O-])c3)n2C2CCNCC2)c1 | broth dilution | DSM1128 | – | > 64 µg/mL |
| C[C@@H](O)[C@H]1C(=O)N2C(C(=O)O)=C(SCCN=CN)C[C@H]12 | broth dilution | ATCC27853 | – | 4 µg/mL |
| Cc1ccc2[nH]nc(-c3nnc(Nc4cc(Cl)cc(Br)c4)s3)c2c1 | – | ATCC27853 | – | 224 µg/mL |
| CC1(C)S[C@@H]2[C@H](NC(=O)[C@H](N)c3ccccc3)C(=O)N2[C@H]1C(=O)O | broth dilution | ATCC27853 | – | 64 µg/mL |
| CC[C@H]1OC(=O)[C@H](C)[C@@H](O[C@H]2C[C@@](C)(OC)[C@@H](O)[C@H](C)O2)[C@H](C)[C@@H](O[C@@H]2O[C@H](C)C[C@H](N(C)C)[C@H]2O)[C@](C)(O)C[C@@H](C)CN(C)[C@H](C)[C@@H](O)[C@]1(C)O | – | ATCC27853 | – | < 98 µg/mL |
| COc1ccc2ccc(O)c(/C=N/[C@H]3CCCC[C@H]3/N=C/c3ccc(-c4ccccc4)cc3O)c2c1 | broth dilution | – | – | > 40 µM |
| Cc1cc(Nc2nnc(-c3n[nH]c4ccc(C)cc34)s2)cc([N+](=O)[O-])c1 | – | ATCC27853 | – | 187 µg/mL |
| CCCCCCC#Cc1cncc(-c2nnc(SCc3cc(C(F)(F)F)cc(C(F)(F)F)c3)n2CCCN)c1 | broth dilution | DSM1128 | – | > 64 µg/mL |
